KCNK9 block: human KCNK9 channel inhibition; Q9NPC2; HEK293 KCNK9, FluxOR thallium flux fluorescence; active compounds read low; B-score at 10 µM; hit rate 1.2% among 310,000; AID 488922;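 active = ratio B-score over 3 SD below the library mean, with starting fluorescence within 5 SD of its mean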;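 note: negative B-score means less thallium flux so channel inhibition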
Target sequence (Q9NPC2 whole entry, looked up): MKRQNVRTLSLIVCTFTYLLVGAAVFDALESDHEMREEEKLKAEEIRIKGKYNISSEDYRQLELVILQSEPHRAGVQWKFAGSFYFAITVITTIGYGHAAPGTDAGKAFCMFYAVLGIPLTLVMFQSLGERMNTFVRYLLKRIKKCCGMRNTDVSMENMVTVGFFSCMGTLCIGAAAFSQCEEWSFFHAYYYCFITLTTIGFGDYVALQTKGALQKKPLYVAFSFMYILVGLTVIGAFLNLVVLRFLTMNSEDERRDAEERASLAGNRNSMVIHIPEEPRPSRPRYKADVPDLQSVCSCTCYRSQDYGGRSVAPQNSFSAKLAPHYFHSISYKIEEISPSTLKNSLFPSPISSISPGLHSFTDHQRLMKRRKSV
KCNQ1 pot: potentiators or activators of human KCNQ1 potassium channel; P51787; CHO-K1 KCNQ1, thallium flux FluxOR fluorescence; active compounds read high; B-score at 10 µM; hit rate 0.35% among 310,000;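 active = fluorescence ratio B-score, a plate-corrected score, at least three library SD, with initial intensity B-score within 5 SD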
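Assay system: stable KCNQ1 CHO-K1 line; medium: assay buffer, equal DMSO in all wells; timing: 90 min dye loading and 20 min compound exposure, both at room temperature; technique: kinetic FluxOR thallium fluorescence, 10-s 1-Hz baseline, 110-s post-stimulus read; read-out basis: B score of baseline-normalized fluorescence ratio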
hERG protect: hERG (human) protection from proarrhythmic block; hit rate 0.51% among 310,000; Q12809; CHO-hERG, FluxOR thallium flux, dofetilide IC70 present; activation (rescue from dofetilide block), less the hit threshold, % at 10 µM;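 active = activation above the mean of controls blocked by dofetilide plus 5 SD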;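 note: thallium influx through hERG after potassium depolarization seen as dye fluorescence rise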
KCNK3 block: human KCNK3 channel inhibition, primary screen; B-score at 10 µM; hit rate 0.84% among 340,000; CHO-KCNK3 thallium flux, FluxOR fluorescence; active compounds read low; O14649;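 active = B-score under library mean minus 4 SD, starting fluorescence ratio at most library mean plus 5 SD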;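 note: more negative B-score means stronger inhibition of thallium flux through KCNK3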
Target sequence (O14649 whole entry, looked up): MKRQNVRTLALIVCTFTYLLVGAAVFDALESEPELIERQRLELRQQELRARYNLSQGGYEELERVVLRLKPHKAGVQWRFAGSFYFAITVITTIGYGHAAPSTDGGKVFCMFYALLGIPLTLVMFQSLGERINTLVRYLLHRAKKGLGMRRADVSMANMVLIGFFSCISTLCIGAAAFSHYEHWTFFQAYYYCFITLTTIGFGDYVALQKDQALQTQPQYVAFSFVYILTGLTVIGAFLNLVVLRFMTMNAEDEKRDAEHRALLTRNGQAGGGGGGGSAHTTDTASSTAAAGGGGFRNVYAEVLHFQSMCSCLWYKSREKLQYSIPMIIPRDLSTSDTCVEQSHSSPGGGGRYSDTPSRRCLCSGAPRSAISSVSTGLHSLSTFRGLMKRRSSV
KCNQ1 inh: blocks the human KCNQ1 potassium channel. B-score at 10 µM. AID 2642. hit rate 1.3% among 310,000. CHO-K1 KCNQ1, FluxOR thallium flux fluorescence; active compounds read high;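 active = compounds whose thallium flux B-score, printed positive for inhibition, exceeds three library SD while starting fluorescence stays within three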;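 note: channel opened by potassium depolarization with thallium stimulus after 20 min compound exposure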
Kir21 block: inhibitors of mouse Kir2.1 inward-rectifier potassium channel; B-score at 10 µM; hit rate 0.85% among 310,000; HEK293-Kir2.1, FluxOR thallium flux fluorescence; active compounds read low; AID 1672; P35561;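 active = fluorescence ratio B-score at or below minus 3 SD of library scores, with starting-brightness B-score within 2 SD, cut at about -4.2 in these data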;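 note: channel flux triggered by added potassium and thallium sulfate stimulus; B-score of peak minus minimum fluorescence over baseline after thallium stimulus; more negative B-score means stronger Kir2.1 block with less thallium influx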
KCNQ1 block val: confirmation of human KCNQ1 potassium channel inhibitors; shares compounds with KCNQ1 inh; KCNQ1 cell line, FluxOR thallium flux fluorescence; inhibition, % at 10 µM; hit rate 93% among 1,600;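 active = primary screen active, with duplicate mean exceeding buffer control mean plus 3 SD of buffer wells, cut at about 28% in these data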;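 note: 0% = buffer control ratio and 100% = XE991 inhibitor control ratio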
CHO KCNQ1 ctr: activity in parental CHO cells lacking KCNQ1; shares compounds with KCNQ1 inh; parental CHO-K1, FluxOR thallium flux fluorescence ratio; active compounds read low; zero means no signal rise above baseline; AID 588366; hit rate 21% among 1,600; fluorescence ratio (Tl flux) at 10 µM;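 active = mean of duplicate thallium-flux fluorescence ratios in parental host cells more than 5 SD below the buffer control mean, cut at about 0.38 in these data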;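 note: ratio is peak minus minimum fluorescence divided by baseline fluorescence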
KCNQ1 APC inh: blocks human KCNQ1 current in automated patch clamp; hit rate 20% among 490; shares compounds with KCNQ1 inh; calls only at 10 µM; KCNQ1-CHO cells;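 active = KCNQ1 current drop exceeding 3 SD of negative control wells, seen in both duplicate runs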;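 note: steady state current during a 2 s step from -80 to +40 mV; negative values mean current inhibition and positive values mean potentiation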
KCNQ2 spec: selectivity of KCNQ1 inhibitors: inhibition of rat KCNQ2 channel; AID 651746; KCNQ2 cells, FluxOR thallium flux fluorescence; inhibition, % at 10 µM; shares compounds with KCNQ1 inh; hit rate 71% among 1,600;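 active = mean percent inhibition of the KCNQ2 thallium signal more than 5 SD above the buffer-only control wells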;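 note: KCNQ2 expressed in CHO cells; 0% = buffer control wells and 100% = XE-991 inhibitor control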
KCNQ1 KCNE1 spec: KCNQ1 inhibitor that also blocks human KCNQ1/KCNE1 channel. KCNQ1/KCNE1 cells, FluxOR thallium flux fluorescence. inhibition, % at 10 µM. hit rate 77% among 1,600. shares compounds with KCNQ1 inh;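 active = mean percent inhibition of duplicate wells above the buffer-only control mean plus 3 SD of those controls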;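 note: 0% = buffer only wells and 100% = XE-991 inhibitor control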
Starred values were filed as active, the others as inactive; i = inactive; / = no result given; + = active, no number. Sampled rows, rich in hits. Any-hit rate of the full collection: about 3.7%.

SMILES | KCNK9 block | KCNQ1 pot | hERG protect | KCNK3 block | KCNQ1 inh | Kir21 block | KCNQ1 block val | CHO KCNQ1 ctr | KCNQ2 spec | KCNQ1 KCNE1 spec | others
CCOC(=O)Cc1ccc(NC(=O)c2cccc([N+](=O)[O-])c2)cc1 | i | i | 2 | i | i | 0.03 | / | / | / | /
CNC(=O)c1cc(NC(=O)N(CCC#N)CCN(C(=O)NC(Cc2ccccc2)C(=O)NC(CC(C)C)C(=O)NC)c2ccccc2)ccc1OC (stereo not given) | / | / | / | i | / | / | / | / | / | /
CC12CCC(=O)N1C(C(=O)Nc1cc(C(F)(F)F)ccc1N1CCCCC1)CS2 (stereo not given) | i | i | -19 | i | 7* | -0.29 | 46* | 0.41 | 103%* | 48%*
O=C1C(CCCNC(=S)NCc2ccccc2)NC(=S)N1Cc1ccccc1 (stereo not given) | i | i | -9 | i | 6* | -1.1 | 78* | 0.3* | i | 115%*
c1ccc(-c2noc(-c3ccccc3-c3ccccc3)n2)cc1 | i | i | -8 | i | 7* | 0.41 | 133* | 0.4 | 115%* | 194%* | KCNQ1 APC inh=i
COc1ccc(Cl)cc1C(=O)NNC(=O)COC(=O)CC(NC(C)=O)c1ccccc1 (stereo not given) | i | i | -18 | i | i | -1.5 | / | / | / | /
Cc1ccc(C)c(C(=O)CC2(O)C(=O)N(C)c3ccccc32)c1 (stereo not given) | i | i | -9 | i | i | -1.2 | / | / | / | /
Cc1ccc(S(=O)(=O)N(CC(=O)N=Nc2c(O)[nH]c3ccccc23)c2cccc(C)c2)cc1 | i | i | -3 | i | 7* | 0.63 | 76* | 0.43 | 80%* | 130%*
Cn1nc(C(C)(C)C)cc1C(=O)NCc1cc(F)cc2c1OCOC2 | i | i | -25 | i | 7* | 0.7 | 94* | 0.45 | 82%* | 34%* | KCNQ1 APC inh=+
COc1ccc(N2CCN(c3oc(-c4ccco4)nc3C#N)CC2)cc1 | i | i | -12 | i | i | -1.3 | / | / | / | /
Fc1cccc(NC(=S)NCCc2ccccc2)c1 | i | i | -9 | i | 7* | -0.33 | 52* | 0.56 | 62%* | i
Cc1ccc(N(C)S(=O)(=O)c2ccc3c(c2)NC(=O)C(C)S3)cc1 (stereo not given) | i | i | -8 | i | i | -2.9 | / | / | / | /
c1ccc(CCNc2ncnc3ccccc23)cc1 | i | i | -17 | i | 8* | 0.42 | 139* | 0.48 | 84%* | 110%* | KCNQ1 APC inh=i
CCN1C(=O)C(CC(=O)Nc2ccc(Br)cc2)N(CCCc2ccccc2)C1=S (stereo not given) | i | i | -14 | i | 8* | -0.01 | 140* | 0.33* | 115%* | 196%*
Cc1ccc(C)c(N2CCN(C(=O)c3ccc(Cn4c(=O)[nH]c5ccccc5c4=O)cc3)CC2)c1 | i | i | -12 | i | i | -0.8 | / | / | / | /
CCn1c(C)c(C)c2cc(C(=O)N3CCc4ccccc4C3)ccc21 | i | i | -8 | i | 7* | 0.78 | 114* | 0.38 | 113%* | 62%* | KCNQ1 APC inh=i
FC(F)(F)c1nc(SCc2ccc(Cl)cc2Cl)n[nH]1 | i | i | -18 | i | 6* | 1.1 | 0 | 0.48 | i | i
COc1ccc(N(CC(=O)Nc2ccccc2OC)S(=O)(=O)c2ccccc2)cc1Cl | i | i | -4 | i | 7* | 0.18 | 74* | 0.39 | 92%* | 102%*
C=CCOC(=O)C1=C(C)NC(C)=C(C(=O)OCC=C)C1/C=C/c1ccccc1 | i | i | -20 | -11* | 12* | 0.6 | 135* | 0.39 | 101%* | 126%* | KCNQ1 APC inh=i
Cc1ccc(-c2n[nH]c(=S)n2/N=C/c2ccc(C)o2)cc1 | i | i | -6 | i | 6* | -0.71 | 0 | 0.52 | i | i
O=S(=O)(NCCC1=CCCCC1)c1ccc(Br)cc1 | i | i | -14 | i | 7* | -0.51 | 99* | 0.45 | 106%* | 150%* | KCNQ1 APC inh=+
COc1ccccc1N1CCN(Cc2c[nH]c3ccccc23)CC1 | i | i | -1 | i | i | -0.61 | / | / | / | /
O=C(CNC(=O)C12CC3CC(CC(C3)C1)C2)N/N=C\c1ccccn1 | i | i | -10 | i | i | -1.7 | / | / | / | /
O=C(COc1c(F)c(F)c(C(F)(F)F)c(F)c1F)Nc1ccc(N2CCOCC2)c(Cl)c1 | i | i | -5 | i | i | 1.2 | / | / | / | /
Cc1ccc2oc(-c3cccc(NC(=S)NC(=O)c4cccs4)c3)nc2c1 | i | i | -6 | i | i | 0.68 | / | / | / | /
SMILES | KCNK9 block | KCNQ1 pot | hERG protect | KCNK3 block | KCNQ1 inh | Kir21 block | KCNQ1 block val | CHO KCNQ1 ctr | KCNQ2 spec | KCNQ1 KCNE1 spec | others
CCOC(=O)Nc1ccc2c(c1)N(C(=O)CN1CCN(C)CC1)c1ccccc1S2 | i | i | -9 | i | 9* | 1.2 | 0 | 0.45 | i | 57%*
CSc1ccc(-c2cccc([N+](=O)[O-])c2)nn1 | i | i | -22 | i | i | 0.36 | / | / | / | /
CCCn1c(=O)n(C)c(=O)c2c(SCC(=O)NC34CC5CC(CC(C5)C3)C4)nc(CC(C)C)nc21 | i | i | -19 | i | 8* | 0.13 | 136* | 0.32* | 88%* | 148%*
CC(C)NC(=O)c1onc(CSc2ccc(C(C)C)cc2)c1C(=O)O | i | i | -17 | i | 10* | -0.24 | 88* | 0.47 | 73%* | 42%*
CCc1c(O)nc(SCC(=O)Nc2nc3ccccc3s2)n(C2CCCCC2)c1=O | i | i | -7 | i | 7* | -1.4 | 0 | 0.59 | i | i
CC(C)(C)C(=O)Cn1c(=N)n(Cc2ccccc2)c2ccccc21 | i | i | -16 | i | 7* | -0.19 | 86* | 0.39 | 114%* | 90%*
CCOc1ccc(-c2cc(C(=O)NCCCn3ccnc3)c3ccccc3n2)cc1 | i | i | -10 | i | 6* | -3.1 | 26* | 0.43 | 86%* | 43%*
CCc1ccc(OCC(=O)NC(=S)Nc2cccc(CO)c2)c(Br)c1 | i | i | -8 | i | i | 0.17 | / | / | / | /
Cc1ccc(N2CC(C(=O)OCC(=O)c3ccc[nH]3)CC2=O)cc1 (stereo not given) | i | i | -18 | i | i | -0.26 | / | / | / | /
Cn1c(=O)c(=O)n(C)c2cc([N+](=O)[O-])c(N3CCOCC3)cc21 | i | i | -8 | i | i | 0.83 | / | / | / | /
